Test results taken from ChEMBL document CHEMBL1138589, “Development of novel aminoglycoside (NB54) with reduced toxicity and enhanced suppression of disease-causing premature stop mutations” (J Med Chem, 2009).
≈ marks a conversion by molar mass, not a printed value.

Legend:
[1] = system: Nucleic Acid; assay: Suppression of IDUA Q70X nonsense mutant cDNA translation in TNT rabbit reticulocyte lysate transcription translation system at 25 to 100 uM at 30 degC after 90 mins by luciferase reporter gene assay
How it was run: (§1)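 A dual luciferase reporter plasmid carrying the nonsense-mutation context was used. Luciferase activities were read with a dual luciferase assay kit after incubation, and readthrough was calculated by a previously described method. Translation inhibition was monitored as the ratio of Renilla luciferase activity with versus without aminoglycoside.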

[2] = system: Nucleic Acid; assay: Suppression of CFTR G542X nonsense mutant cDNA translation in TNT rabbit reticulocyte lysate transcription translation system at 25 to 100 uM at 30 degC after 90 mins by luciferase reporter gene assay; how it was run: as §1
[3] = system: Nucleic Acid; assay: Suppression of IDUA W402X nonsense mutant cDNA translation in TNT rabbit reticulocyte lysate transcription translation system at 25 to 100 uM at 30 degC after 90 mins by luciferase reporter gene assay; how it was run: as §1
[4] = system: Nucleic Acid; assay: Suppression of Dystrophin R3381X nonsense mutant cDNA translation in TNT rabbit reticulocyte lysate transcription translation system at 25 to 100 uM at 30 degC after 90 mins by luciferase reporter gene assay; how it was run: as §1
[5] = system: Escherichia coli; assay: Inhibition of protein translation in Escherichia coli by coupled transcription/translation assay; assay type: functional
[6] = Ototoxicity in mouse organ of Corti cochlear explants assessed as outer hair cell loss at 0.1 mM by F-actin staining; assay type: toxicity; settings: 100 µM
How it was run: (§2)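 Cochlea dissected from postnatal day 3 mice; organ of Corti/spiral ganglion flat preparation cultured serum-free (BME, supplement, 1% BSA, 2 mM glutamine, glucose, penicillin) at 37°C, 5% CO2, 24 h before medium swapped for drug-containing medium. Fixed in 4% paraformaldehyde, permeabilized with Triton X-100, blocked with goat serum, F-actin stained with fluorescent phalloidin; basal segments examined.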

[7] = (§3) Toxicity against HEK293 cells; assay type: cell-based; settings: human, HEK293 cells; read-out: LC50 (the source's name)
[8] = Toxicity against african green monkey COS7 cells; assay type: cell-based, COS-7; settings: chlorocebus aethiops, read-out: LC50 (the source's name)
[9] = system: Nucleic Acid; assay: Suppression of PCDH15 R245X nonsense mutant cDNA translation in TNT rabbit reticulocyte lysate transcription translation system at 25 to 100 uM at 30 degC after 90 mins by luciferase reporter gene assay; how it was run: as §1
[10] = (§4) Toxicity against MDCK cells; assay type: cell-based, Canis lupus familiaris; settings: dog, MDCK cells; read-out: LC50 (the source's name)
[11] = system: Mus musculus; assay: Acute toxicity in iv dosed BALB/c mouse assessed as mortality administered as single dose after 4 days; assay type: organism-based; settings: in vivo, 96 h
How it was run: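 Male BALB/c mice, […] (18-20 g), 12 h light/dark cycle at 20-22 °C, food and water ad libitum. Single intravenous tail-vein injection of 150 µL of drug in PBS (pH 7), 8 animals per concentration. Appearance, behaviour and mortality were monitored for 4 days, and LD50 was derived by the Reed and Muench method.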

[12] = system: Escherichia coli; assay: Antibacterial activity against Escherichia coli R477-100 by double-microdilution method; assay type: functional
[13] = system: Ribosomal RNA A-site; assay: Binding affinity to human cytoplasmic ribosomal RNA A-site; assay type: nucleic-acid assay
How it was run: (§5)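 UV melting of RNA A-site model oligonucleotide, 2 µM in strand, drug 0 to 10 µM, in 10 mM EPPS (pH 7.0), 10 mM NaCl. RNA preheated 85 °C 5 min and slowly cooled. Absorbance read at 274 nm, 1 cm path, 0.5 °C steps with 1.5 min equilibration per step; ΔTm derived.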

[14] = system: Nucleic Acid; assay: Suppression of PCDH15 R3X nonsense mutant cDNA translation in african green monkey COS7 cells at 1 mg/mL; assay type: cell-based; settings: COS-7
How it was run: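 Dual luciferase reporter carrying PCDH15-R3X transfected into COS-7 cells by lipofection. Compound added 5 h post-transfection. Luciferase activity measured with a dual luciferase assay system, and readthrough calculated by a previously described method.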

[15] = Ototoxicity in mouse organ of Corti cochlear explants assessed as inner hair cell loss at 0.1 mM by F-actin staining; assay type: toxicity; settings: 100 µM; how it was run: as §2
[16] = system: Ribosomal RNA A-site; assay: Binding affinity to human cytoplasmic ribosomal RNA A-site assessed as thermal stability at compound/RNA ratio of 5 by UV melting profile method; assay type: nucleic-acid assay; how it was run: as §5
[17] = Ototoxicity in mouse organ of Corti cochlear explants assessed as inner hair cell loss at 1 mM by F-actin staining; assay type: toxicity; settings: 1000 µM; how it was run: as §2
[18] = Ototoxicity in mouse organ of Corti cochlear explants assessed as outer hair cell loss at 0.2 mM by F-actin staining; assay type: toxicity; settings: 200 µM; how it was run: as §2
[19] = Ototoxicity in mouse organ of Corti cochlear explants assessed as inner hair cell loss at 0.2 mM by F-actin staining; assay type: toxicity; settings: 200 µM; how it was run: as §2
[20] = system: Nucleic Acid; assay: Suppression of PCDH15 R3X nonsense mutant cDNA translation in TNT rabbit reticulocyte lysate transcription translation system at 25 to 100 uM at 30 degC after 90 mins by luciferase reporter gene assay; how it was run: as §1
[21] = system: Nucleic Acid; assay: Suppression of CFTR W1282X nonsense mutant cDNA translation in TNT rabbit reticulocyte lysate transcription translation system at 25 to 100 uM at 30 degC after 90 mins by luciferase reporter gene assay; how it was run: as §1
[22] = Ototoxicity in mouse organ of Corti cochlear explants assessed as outer hair cell loss at 1 mM by F-actin staining; assay type: toxicity; settings: 1000 µM; how it was run: as §2
[23] = system: HEK293; assay: as §3; assay type: cell-based; settings: human, hek293; read-out: LC50 (the source's name)
[24] = system: MDCK; assay: as §4; assay type: cell-based, Canis lupus familiaris; settings: dog, mdck; read-out: LC50 (the source's name)
[25] = system: Nucleic Acid; assay: Suppression of PCDH15 R3X nonsense mutant cDNA translation in african green monkey COS7 cells at 0.5 mg/mL; assay type: cell-based; settings: COS-7
How it was run: (§6)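 COS-7 cells were lipofected with the dual luciferase construct carrying PCDH15 R3X, and drugs were added 5 h after transfection at varying concentrations. Maximal doses were set from LC50 in COS-7 cells to keep cell viability above 80%. Stop-codon readthrough was read by dual luciferase assay and calculated by a previously described method.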

[26] = system: Nucleic Acid; assay: Suppression of PCDH15 R3X nonsense mutant cDNA translation in african green monkey COS7 cells at 0.25 mg/mL; assay type: cell-based; settings: COS-7; how it was run: as §6

Row | Compound | Activity [1] | Activity [2] | Activity [3] | Activity [4] | IC50 ([5]; Escherichia coli) | Activity [6] | CC50 [7] | CC50 ([8]; COS7 cells) | Activity [9] | CC50 [10] | LD50 [11] | MIC [12] | Activity [14] | Activity [15] | ΔTm [16] | Activity [17] | Activity [18] | Activity [19] | Activity [20] | Activity [21] | also measured
1 | NC[C@H]1O[C@@H](O[C@@H]2[C@@H](O)[C@H](N)C[C@H](N)[C@H]2O[C@H]2O[C@H](CO)[C@@H](O)[C@H](O)[C@H]2N)[C@H](O)[C@@H]1O | 30% | 30% | 30% | 30% | 0.415 µM | Non-toxic | 7400 µM | 10800 µM | 30% | 11500 µM | 240 mg/kg | 790 µM (≈ 359 µg/mL) | 2.75% | Non-toxic | 4.5 °C | Non-toxic | Toxic | Toxic | 30% | 30% | Ka [13]: 4.7 ×10³ /M; Activity [22]: Non-toxic
2 | GENTAMICIN [listing 1 of 2 here] |  |  |  |  |  |  |  |  |  |  | 60 mg/kg |  |  |  |  |  |  |  |  |  | IC50 [5]: 0.02 µM; CC50 [23]: 1100 µM; CC50 ([8]; cos-7): 750 µM; CC50 [24]: 780 µM
3 | NCC[C@H](O)C(=O)N[C@@H]1C[C@H](N)[C@@H](O[C@H]2O[C@H](CO)[C@@H](O)[C@H](O)[C@H]2N)[C@H](O[C@@H]2O[C@H](CN)[C@@H](O)[C@H]2O)[C@H]1O | 50% | 50% | 50% | 50% | 0.159 µM | Non-toxic |  |  | 50% |  | 500 mg/kg | 588 µM (≈ 327 µg/mL) | 5.25% | Non-toxic | 9.7 °C | Non-toxic | Toxic | Toxic | 50% | 50% | CC50 [23]: 2800 µM; CC50 ([8]; cos-7): 9300 µM; CC50 [24]: 3300 µM; Activity [22]: Non-toxic
4 | NC[C@@H]1O[C@H](O[C@H]2[C@@H](O)[C@H](O[C@@H]3[C@@H](O)[C@H](N)C[C@H](N)[C@H]3O[C@H]3O[C@H](CO)[C@@H](O)[C@H](O)[C@H]3N)O[C@@H]2CO)[C@H](N)[C@@H](O)[C@@H]1O [PAROMOMYCIN] | 40% | 40% | 40% | 40% | 0.056 µM |  | 1200 µM | 1400 µM | 40% | 1500 µM | 80 mg/kg | 22 µM (≈ 13.5 µg/mL) |  |  |  |  |  |  | 40% | 40% | Activity [25]: 1.62%
5 | GENTAMICIN [listing 2 of 2 here] | 50% | 50% | 50% | 50% |  |  |  |  | 50% |  |  | 6 µM |  |  |  |  |  |  | 50% | 50% | Activity [26]: 1.86%
